{"source": "paper PMC2735267", "about": "(Neuropharmacology, 2009)", "key": {"[1]": {"system": "[125I]epibatidine binding sites (β2*- and β4*-nAChR)", "parameters": "species or system C57BL/6J mice", "conditions": "inferior colliculus, wild-type"}, "β4*-nAChR": {"biological_target": "β4*-nAChR (Mus musculus, UniProt Q8R493+Q8R4G9)", "sequence (Q8R493 21-495)": "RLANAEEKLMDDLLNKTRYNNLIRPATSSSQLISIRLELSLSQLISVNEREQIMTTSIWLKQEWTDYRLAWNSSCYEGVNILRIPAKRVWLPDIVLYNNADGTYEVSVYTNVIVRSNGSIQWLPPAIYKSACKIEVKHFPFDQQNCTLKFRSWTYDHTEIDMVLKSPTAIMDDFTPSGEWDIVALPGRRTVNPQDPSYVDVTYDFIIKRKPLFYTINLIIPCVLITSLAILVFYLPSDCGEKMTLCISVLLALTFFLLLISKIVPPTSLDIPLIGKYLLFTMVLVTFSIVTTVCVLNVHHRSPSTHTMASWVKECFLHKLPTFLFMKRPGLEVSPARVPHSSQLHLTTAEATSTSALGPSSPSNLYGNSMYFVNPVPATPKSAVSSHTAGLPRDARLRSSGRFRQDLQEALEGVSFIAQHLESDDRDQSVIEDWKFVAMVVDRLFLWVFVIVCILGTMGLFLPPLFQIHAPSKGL", "sequence (Q8R4G9 26-499)": "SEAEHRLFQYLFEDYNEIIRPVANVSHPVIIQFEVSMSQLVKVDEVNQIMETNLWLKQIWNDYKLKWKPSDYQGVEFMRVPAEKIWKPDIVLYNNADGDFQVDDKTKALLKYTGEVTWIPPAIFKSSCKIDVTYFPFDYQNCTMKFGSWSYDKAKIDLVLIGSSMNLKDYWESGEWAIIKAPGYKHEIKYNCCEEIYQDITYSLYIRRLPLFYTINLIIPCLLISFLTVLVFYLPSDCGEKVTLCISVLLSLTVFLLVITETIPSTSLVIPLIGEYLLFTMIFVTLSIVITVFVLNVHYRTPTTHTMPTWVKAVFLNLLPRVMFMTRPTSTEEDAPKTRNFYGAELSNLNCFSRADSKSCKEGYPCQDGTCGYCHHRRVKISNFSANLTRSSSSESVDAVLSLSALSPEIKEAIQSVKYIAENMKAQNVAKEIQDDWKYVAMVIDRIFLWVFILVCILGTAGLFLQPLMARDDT", "experiment": "biochemical", "format": "binding, C57BL/6J mice", "conditions": "read-out: [125I]epibatidine (β2 -/-) Ki; inferior colliculi, β2-/- mice; 200 pM ligand"}, "human α4β2": {"biological_target": "human α4β2", "conditions": "read-out: Ki human α4β2; expressed in Xenopus oocytes; ref Slater et al., 2003; cited from earlier work"}, "α7-nAChR": {"biological_target": "α7-nAChR (Mus musculus, UniProt P49582)", "sequence (P49582 23-502)": "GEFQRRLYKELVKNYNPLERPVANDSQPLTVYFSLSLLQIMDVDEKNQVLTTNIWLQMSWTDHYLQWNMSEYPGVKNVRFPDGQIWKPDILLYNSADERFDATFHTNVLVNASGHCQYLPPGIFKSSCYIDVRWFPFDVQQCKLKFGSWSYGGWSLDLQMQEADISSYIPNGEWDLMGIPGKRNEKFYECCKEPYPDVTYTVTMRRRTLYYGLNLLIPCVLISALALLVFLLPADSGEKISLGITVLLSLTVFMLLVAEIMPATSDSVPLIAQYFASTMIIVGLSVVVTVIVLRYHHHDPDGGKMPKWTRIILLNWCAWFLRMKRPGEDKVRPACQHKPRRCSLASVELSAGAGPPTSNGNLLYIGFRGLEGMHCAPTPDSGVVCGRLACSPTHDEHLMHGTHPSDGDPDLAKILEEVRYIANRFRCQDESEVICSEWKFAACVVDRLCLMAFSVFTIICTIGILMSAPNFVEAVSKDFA", "experiment": "biochemical", "format": "binding, C57BL/6J mice", "conditions": "read-out: [125I]α-bungarotoxin (WT) Ki; […]; 0.5 nM ligand; one-site model"}, "β2*-nAChR": {"biological_target": "β2*-nAChR (Mus musculus, UniProt O70174+Q9ERK7)", "sequence (O70174 31-629)": "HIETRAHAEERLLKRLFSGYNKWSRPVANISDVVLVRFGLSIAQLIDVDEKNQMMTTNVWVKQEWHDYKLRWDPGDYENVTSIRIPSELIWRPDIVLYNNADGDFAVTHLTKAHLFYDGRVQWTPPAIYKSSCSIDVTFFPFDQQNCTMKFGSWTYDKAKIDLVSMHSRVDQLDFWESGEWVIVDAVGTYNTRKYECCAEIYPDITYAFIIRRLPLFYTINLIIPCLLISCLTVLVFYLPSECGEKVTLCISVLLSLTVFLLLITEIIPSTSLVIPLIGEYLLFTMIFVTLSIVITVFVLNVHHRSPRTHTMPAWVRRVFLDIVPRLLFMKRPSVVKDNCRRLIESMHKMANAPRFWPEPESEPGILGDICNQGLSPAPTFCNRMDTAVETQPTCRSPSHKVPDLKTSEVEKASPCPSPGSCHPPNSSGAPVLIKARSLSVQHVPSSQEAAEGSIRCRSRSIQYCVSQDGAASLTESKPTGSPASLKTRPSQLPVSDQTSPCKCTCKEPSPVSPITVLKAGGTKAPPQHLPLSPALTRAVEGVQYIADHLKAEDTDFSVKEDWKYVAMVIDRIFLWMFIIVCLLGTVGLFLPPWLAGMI", "sequence (Q9ERK7 26-501)": "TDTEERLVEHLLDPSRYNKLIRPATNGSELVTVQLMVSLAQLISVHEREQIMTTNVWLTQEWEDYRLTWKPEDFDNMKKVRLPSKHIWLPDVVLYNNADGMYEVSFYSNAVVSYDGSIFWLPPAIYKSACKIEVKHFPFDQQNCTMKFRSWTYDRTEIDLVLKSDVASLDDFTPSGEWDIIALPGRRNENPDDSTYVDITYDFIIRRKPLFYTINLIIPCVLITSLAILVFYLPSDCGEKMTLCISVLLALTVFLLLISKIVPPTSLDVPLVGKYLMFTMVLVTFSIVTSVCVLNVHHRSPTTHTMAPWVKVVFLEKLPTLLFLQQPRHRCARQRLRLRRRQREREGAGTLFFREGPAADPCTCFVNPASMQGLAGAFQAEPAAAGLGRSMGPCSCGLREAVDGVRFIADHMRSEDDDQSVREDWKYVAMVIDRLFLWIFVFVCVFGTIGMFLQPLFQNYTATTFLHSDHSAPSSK", "experiment": "biochemical", "format": "binding, C57BL/6J mice", "conditions": "read-out: [125I]epibatidine (β4 -/-) Ki; inferior colliculi, β4-/- mice; 200 pM ligand"}, "[2]": {"system": "cytisine-resistant [125I]epibatidine binding sites (mixed population of nAChR)", "conditions": "membranes, any brain region analyzed; 0.2 mg/kg/h iv 7 days"}, "[3]": {"system": "A85380-resistant [125I]epibatidine binding sites (mainly α3β4* nAChR)", "conditions": "membranes; 0.2 mg/kg/h iv 7 days"}, "α7* nAChR binding sites": {"system": "α7* nAChR binding sites", "format": "in vivo, DBA/2J mice", "conditions": "for [125I]α-bungarotoxin binding: 3-IC 0.2 mg/kg/h iv 7 days; for [125I]α-bungarotoxin binding % change: 3-IC 0.2 mg/kg/h iv 7 days vs saline"}, "C57BL/6J mice": {"system": "C57BL/6J mice", "experiment": "3-IC-induced hypothermia", "format": "in vivo, mouse"}, "β4 null mutant mice": {"system": "β4 null mutant mice", "experiment": "3-IC-induced hypothermia in β4 null mutant and wild-type mice", "format": "in vivo, mouse", "conditions": "0.2 mg/kg ip", "in_short": "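Null mutants were backcrossed onto C57BL/6J for at least 10 generations, genotyped from tail DNA, and compared with wild-type mice (β2-/- n = 5; β4-/- n = 5). Test compound was given at 0.2 mg/kg IP in 10 µl/g body weight. Rectal temperature was taken every 5 minutes with a peanut-oil-lubricated probe inserted 1.5 cm. Data are mean ± SEM, analysed by repeated-measures ANOVA (time × genotype).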"}, "[4]": {"system": "[3H]noradrenaline release", "conditions": "read-out: EC50 [3H]noradrenaline release; rat hippocampal slices; ref Abin-Carriquiry et al., 2006; cited from earlier work"}, "α4β2* receptors": {"biological_target": "α4β2* receptors", "conditions": "read-out: Ki α4β2* receptors in rat brain; ref Abin-Carriquiry et al., 2006; cited from earlier work"}, "α7* receptors": {"biological_target": "α7* receptors", "conditions": "read-out: Ki α7* receptors in rat brain; ref Abin-Carriquiry et al., 2006; cited from earlier work"}, "DBA/2J mice": {"system": "DBA/2J mice", "experiment": "Chronic intravenous 3-IC infusion and tolerance test", "format": "in vivo, mouse"}, "[5]": {"conditions": "inferior colliculus (externall)"}, "[6]": {"conditions": "superior colliculus (optic nerve)"}, "[7]": {"conditions": "superior colliculus (sup. gray)"}, "[8]": {"conditions": "supramammillary hypothalamic nucleus"}, "[9]": {"conditions": "ventrolateral geniculate nucleus"}}, "note": "Where two headings read alike, the source gives them in different places. Marks after values point to notes of the source that are not given here.", "data": [{"smiles": "O=c1c(I)ccc2n1C[C@@H]1CNC[C@H]2C1", "note": "[3-IC, 3-iodocytisine]", "values": [{"measurement": "difference in affinity for the two [125I]epibatidine binding sites", "setting": "[1]", "result": 1.6, "unit": "fold"}, {"measurement": "Ki", "setting": "β4*-nAChR", "result": "0.25 ± 0.04", "unit": "nM"}, {"measurement": "Ki", "setting": "human α4β2", "result": 0.7, "unit": "nM"}, {"measurement": "Ki", "setting": "α7-nAChR", "result": "2.2 ± 1.2", "unit": "nM"}, {"measurement": "Ki", "setting": "β2*-nAChR", "result": "0.128 ± 0.003", "unit": "nM"}, {"measurement": "density of cytisine-resistant [125I]epibatidine binding sites vs saline", "setting": "[2]", "result": "No significant differences"}, {"measurement": "A85380 resistant component of [125I]epibatidine binding", "setting": "[3]", "result": "unmodified"}, {"measurement": "[125I]α-bungarotoxin binding", "setting": "α7* nAChR binding sites; caudate putamen", "result": "19.6 ± 2.3", "unit": "fmol/mg"}, {"measurement": "[125I]α-bungarotoxin binding % change", "setting": "α7* nAChR binding sites; caudate putamen", "result": 65.8, "unit": "%"}, {"measurement": "[125I]α-bungarotoxin binding % change", "setting": "α7* nAChR binding sites; caudate putamen, listed as 3-iodocytisine", "result": "65.8 * %"}, {"measurement": "[125I]α-bungarotoxin binding", "setting": "α7* nAChR binding sites; cingulate cortex", "result": "6.3 ± 1.4", "unit": "fmol/mg"}, {"measurement": "[125I]α-bungarotoxin binding % change", "setting": "α7* nAChR binding sites; cingulate cortex", "result": 11.7, "unit": "%"}, {"measurement": "[125I]α-bungarotoxin binding", "setting": "α7* nAChR binding sites; dentate gyrus (granular layer)", "result": "11.7 ± 1.2", "unit": "fmol/mg"}, {"measurement": "[125I]α-bungarotoxin binding % change", "setting": "α7* nAChR binding sites; dentate gyrus (granular layer)", "result": 63.5, "unit": "%"}, {"measurement": "[125I]α-bungarotoxin binding", "setting": "α7* nAChR binding sites; hippocampus (CA1-3)", "result": "10.2 ± 0.8", "unit": "fmol/mg"}, {"measurement": "[125I]α-bungarotoxin binding % change", "setting": "α7* nAChR binding sites; hippocampus (CA1-3)", "result": 77.5, "unit": "%"}, {"measurement": "[125I]α-bungarotoxin binding % change", "setting": "α7* nAChR binding sites; hippocampus (CA1-3), listed as 3-iodocytisine", "result": "77.5 ** %"}, {"measurement": "[125I]α-bungarotoxin binding", "setting": "α7* nAChR binding sites; inferior colliculus (central)", "result": "37.6 ± 4.2", "unit": "fmol/mg"}, {"measurement": "[125I]α-bungarotoxin binding % change", "setting": "α7* nAChR binding sites; inferior colliculus (central)", "result": 21.7, "unit": "%"}, {"measurement": "[125I]α-bungarotoxin binding", "setting": "α7* nAChR binding sites; inferior colliculus (dorsal)", "result": "21.7 ± 3.7", "unit": "fmol/mg"}, {"measurement": "[125I]α-bungarotoxin binding % change", "setting": "α7* nAChR binding sites; inferior colliculus (dorsal)", "result": 14.4, "unit": "%"}, {"measurement": "[125I]α-bungarotoxin binding", "setting": "α7* nAChR binding sites; [5]", "result": "23.5 ± 4.1", "unit": "fmol/mg"}, {"measurement": "[125I]α-bungarotoxin binding % change", "setting": "α7* nAChR binding sites; [5]", "result": 33.1, "unit": "%"}, {"measurement": "[125I]α-bungarotoxin binding", "setting": "α7* nAChR binding sites; interpeduncular nucleus", "result": "23.5 ± 1.4", "unit": "fmol/mg"}, {"measurement": "[125I]α-bungarotoxin binding % change", "setting": "α7* nAChR binding sites; interpeduncular nucleus", "result": "26.2 * %"}, {"measurement": "[125I]α-bungarotoxin binding", "setting": "α7* nAChR binding sites; medial habenula", "result": "11.6 ± 1.0", "unit": "fmol/mg"}, {"measurement": "[125I]α-bungarotoxin binding % change", "setting": "α7* nAChR binding sites; medial habenula", "result": 26.4, "unit": "%"}, {"measurement": "[125I]α-bungarotoxin binding", "setting": "α7* nAChR binding sites; nucleus accumbens", "result": "6.8 ± 0.7", "unit": "fmol/mg"}, {"measurement": "[125I]α-bungarotoxin binding % change", "setting": "α7* nAChR binding sites; nucleus accumbens", "result": 81.2, "unit": "%"}, {"measurement": "[125I]α-bungarotoxin binding % change", "setting": "α7* nAChR binding sites; nucleus accumbens, listed as 3-iodocytisine", "result": "81.2 ** %"}, {"measurement": "[125I]α-bungarotoxin binding", "setting": "α7* nAChR binding sites; parietal cortex (layers 1-3)", "result": "5.9 ± 0.3", "unit": "fmol/mg"}, {"measurement": "[125I]α-bungarotoxin binding % change", "setting": "α7* nAChR binding sites; parietal cortex (layers 1-3)", "result": "79.3 ** %"}, {"measurement": "[125I]α-bungarotoxin binding", "setting": "α7* nAChR binding sites; parietal cortex (layers 4-6)", "result": "7.8 ± 0.4", "unit": "fmol/mg"}, {"measurement": "[125I]α-bungarotoxin binding % change", "setting": "α7* nAChR binding sites; parietal cortex (layers 4-6)", "result": "74.4 ** %"}, {"measurement": "[125I]α-bungarotoxin binding", "setting": "α7* nAChR binding sites; retrosplenial Cortex", "result": "4.8 ± 0.4", "unit": "fmol/mg"}, {"measurement": "[125I]α-bungarotoxin binding % change", "setting": "α7* nAChR binding sites; retrosplenial Cortex", "result": 21.2, "unit": "%"}, {"measurement": "[125I]α-bungarotoxin binding", "setting": "α7* nAChR binding sites; subiculum", "result": "7.1 ± 0.7", "unit": "fmol/mg"}, {"measurement": "[125I]α-bungarotoxin binding % change", "setting": "α7* nAChR binding sites; subiculum", "result": 22.0, "unit": "%"}, {"measurement": "[125I]α-bungarotoxin binding", "setting": "α7* nAChR binding sites; substantia nigra", "result": "7.9 ± 0.9", "unit": "fmol/mg"}, {"measurement": "[125I]α-bungarotoxin binding % change", "setting": "α7* nAChR binding sites; substantia nigra", "result": 29.5, "unit": "%"}, {"measurement": "[125I]α-bungarotoxin binding", "setting": "α7* nAChR binding sites; [6]", "result": "11.5 ± 0.5", "unit": "fmol/mg"}, {"measurement": "[125I]α-bungarotoxin binding % change", "setting": "α7* nAChR binding sites; [6]", "result": "44.2 ** %"}, {"measurement": "[125I]α-bungarotoxin binding", "setting": "α7* nAChR binding sites; [7]", "result": "23.1 ± 0.8", "unit": "fmol/mg"}, {"measurement": "[125I]α-bungarotoxin binding % change", "setting": "α7* nAChR binding sites; [7]", "result": "34.7 ** %"}, {"measurement": "[125I]α-bungarotoxin binding", "setting": "α7* nAChR binding sites; [8]", "result": "12.1 ± 1.2", "unit": "fmol/mg"}, {"measurement": "[125I]α-bungarotoxin binding % change", "setting": "α7* nAChR binding sites; [8]", "result": 24.4, "unit": "%"}, {"measurement": "[125I]α-bungarotoxin binding", "setting": "α7* nAChR binding sites; ventral tegmental area", "result": "5.2 ± 0.4", "unit": "fmol/mg"}, {"measurement": "[125I]α-bungarotoxin binding % change", "setting": "α7* nAChR binding sites; ventral tegmental area", "result": 40.5, "unit": "%"}, {"measurement": "[125I]α-bungarotoxin binding % change", "setting": "α7* nAChR binding sites; ventral tegmental area, listed as 3-iodocytisine", "result": "40.5 * %"}, {"measurement": "[125I]α-bungarotoxin binding", "setting": "α7* nAChR binding sites; [9]", "result": "18.1 ± 1.2", "unit": "fmol/mg"}, {"measurement": "[125I]α-bungarotoxin binding % change", "setting": "α7* nAChR binding sites; [9]", "result": "30.2 * %"}, {"measurement": "[125I]α-bungarotoxin binding", "setting": "α7* nAChR binding sites; zona incerta", "result": "11.1 ± 1.0", "unit": "fmol/mg"}, {"measurement": "[125I]α-bungarotoxin binding % change", "setting": "α7* nAChR binding sites; zona incerta", "result": 52.1, "unit": "%"}, {"measurement": "[125I]α-bungarotoxin binding % change", "setting": "α7* nAChR binding sites; zona incerta, listed as 3-iodocytisine", "result": "52.1 * %"}, {"measurement": "decrease of basal temperature", "setting": "C57BL/6J mice; 0.2 mg/kg ip acute", "result": "9.2 ± 1.13", "unit": "°C"}, {"measurement": "maximal temperature decrease", "setting": "C57BL/6J mice; 1 mg/kg ip", "result": "13.3 ± 0.9", "unit": "°C"}, {"measurement": "maximal 3-IC-induced hypothermia after saline pretreatment", "setting": "C57BL/6J mice; hexamethonium experiment, 3-IC 0.2 mg/kg", "result": "9.25 ± 0.76", "unit": "°C"}, {"measurement": "ED50 for hypothermia", "setting": "C57BL/6J mice; ip, maximal drop in temperature", "result": "0.16 ± 0.03", "unit": "mg/kg"}, {"measurement": "3-IC-induced hypothermia after saline pretreatment", "setting": "C57BL/6J mice; mecamylamine experiment, 3-IC 0.2 mg/kg ip", "result": "9.25 ± 0.76", "unit": "°C"}, {"measurement": "maximal hypothermia", "setting": "β4 null mutant mice; β4+/+ mice", "result": "7.9 ± 0.3", "unit": "°C"}, {"measurement": "maximal hypothermia", "setting": "β4 null mutant mice; β4-/- mice", "result": "2.9 ± 0.4", "unit": "°C"}, {"measurement": "EC50", "setting": "[4]", "result": 220, "unit": "nM"}, {"measurement": "Ki", "setting": "α4β2* receptors", "result": 0.17, "unit": "nM"}, {"measurement": "Ki", "setting": "α7* receptors", "result": 115, "unit": "nM"}, {"measurement": "tolerance after chronic infusion", "setting": "DBA/2J mice; 0.2 mg/kg/h iv 7 days", "result": "did not elicit tolerance"}, {"measurement": "decrease of body temperature during infusion", "setting": "DBA/2J mice; after 24 hours of continuous intravenous infusion of 0.5 mg/kg/h", "result": "13 ± 0.3", "unit": "°C"}, {"measurement": "infusion doses that elicited tremors", "setting": "DBA/2J mice; continuous intravenous infusion", "result": "higher than 0.2 mg/kg/h"}]}]}
